The record followed here is ChEMBL document CHEMBL1148778, “Synthesis and characterization of nonsteroidal glucocorticoid receptor modulators for multiple myeloma” (J Med Chem, 2007).

The target in assay [1] is T1, Glucocorticoid receptor (Homo sapiens, UniProt P04150).
T1 sequence (P04150 whole entry): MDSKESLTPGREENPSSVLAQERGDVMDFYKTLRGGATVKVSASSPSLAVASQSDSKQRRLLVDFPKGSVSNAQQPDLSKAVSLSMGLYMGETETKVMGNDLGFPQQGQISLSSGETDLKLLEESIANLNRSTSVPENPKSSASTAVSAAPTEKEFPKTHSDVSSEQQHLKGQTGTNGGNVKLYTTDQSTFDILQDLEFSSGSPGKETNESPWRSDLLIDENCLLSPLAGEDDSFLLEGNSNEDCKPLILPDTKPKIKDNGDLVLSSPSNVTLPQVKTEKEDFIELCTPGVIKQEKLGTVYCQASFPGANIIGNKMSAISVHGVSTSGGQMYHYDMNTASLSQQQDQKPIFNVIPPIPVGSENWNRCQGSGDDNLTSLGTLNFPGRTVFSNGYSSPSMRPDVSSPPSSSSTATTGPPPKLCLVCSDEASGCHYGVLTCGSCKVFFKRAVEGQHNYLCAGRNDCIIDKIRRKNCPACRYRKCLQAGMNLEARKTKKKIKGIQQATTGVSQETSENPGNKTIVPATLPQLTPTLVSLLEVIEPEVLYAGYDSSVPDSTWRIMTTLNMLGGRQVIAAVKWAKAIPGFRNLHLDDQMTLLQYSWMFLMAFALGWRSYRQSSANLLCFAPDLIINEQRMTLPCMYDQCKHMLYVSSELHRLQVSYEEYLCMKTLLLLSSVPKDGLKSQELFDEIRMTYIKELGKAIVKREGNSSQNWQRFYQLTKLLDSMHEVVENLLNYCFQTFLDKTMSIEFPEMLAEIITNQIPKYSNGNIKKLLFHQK
The assay is described as follows: Activity at human GR expressed in NHDFneo cells assessed as inhibition of IL-6 production. The assay is classed as cell-based.

Assay [2] deals with RPMI-8226. The assay is described as follows: Antiproliferative activity against human RPMI8226 cells after 4 days. The assay is classed as functional, cell-based. The note with it: RPMI-8226, 96 h.
In assay [3] the test system is RPMI-8226. The assay is described as follows: Antiproliferative activity against human RPMI8226 cells after 4 days relative to Dexamethasone. The assay is classed as functional.
Assay [4] deals with T1, Glucocorticoid receptor. The experiment in a line: Binding affinity to GR.
The target of assay [5] is T2, Progesterone receptor (Homo sapiens, UniProt P06401).
T2 sequence (P06401 whole entry): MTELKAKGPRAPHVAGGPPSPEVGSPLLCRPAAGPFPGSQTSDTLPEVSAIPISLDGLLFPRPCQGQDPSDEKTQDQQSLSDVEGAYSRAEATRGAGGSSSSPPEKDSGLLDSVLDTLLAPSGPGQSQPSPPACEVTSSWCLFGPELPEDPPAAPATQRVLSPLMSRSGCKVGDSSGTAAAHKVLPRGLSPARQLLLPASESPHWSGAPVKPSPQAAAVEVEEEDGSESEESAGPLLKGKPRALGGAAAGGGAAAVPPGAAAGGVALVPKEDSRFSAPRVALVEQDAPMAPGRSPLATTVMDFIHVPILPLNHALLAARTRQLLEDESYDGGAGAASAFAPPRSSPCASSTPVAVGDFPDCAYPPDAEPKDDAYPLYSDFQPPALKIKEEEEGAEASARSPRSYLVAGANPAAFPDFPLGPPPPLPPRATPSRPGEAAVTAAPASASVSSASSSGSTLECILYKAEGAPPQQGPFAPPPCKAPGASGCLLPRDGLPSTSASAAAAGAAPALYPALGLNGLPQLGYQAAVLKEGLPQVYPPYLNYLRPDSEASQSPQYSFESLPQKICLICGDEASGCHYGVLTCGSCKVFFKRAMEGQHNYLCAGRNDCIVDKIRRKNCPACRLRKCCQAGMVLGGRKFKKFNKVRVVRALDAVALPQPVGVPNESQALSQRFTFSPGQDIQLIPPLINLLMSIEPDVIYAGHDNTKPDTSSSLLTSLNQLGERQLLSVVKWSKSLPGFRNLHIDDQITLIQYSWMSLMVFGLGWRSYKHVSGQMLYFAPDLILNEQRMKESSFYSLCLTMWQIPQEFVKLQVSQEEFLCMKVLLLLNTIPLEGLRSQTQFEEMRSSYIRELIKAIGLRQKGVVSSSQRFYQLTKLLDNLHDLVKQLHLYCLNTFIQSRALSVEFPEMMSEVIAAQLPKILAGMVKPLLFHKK
The experiment in a line: Binding affinity to PR. The method, boiled down:
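Competitive binding assays on PR and MR. Values are means of at least three separate experiments, each with triplicate determinations, ± SEM. A value without SEM comes from a single determination.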

Assay [6] addresses T3, Androgen receptor (Homo sapiens, UniProt P10275).
T3 sequence (P10275 whole entry): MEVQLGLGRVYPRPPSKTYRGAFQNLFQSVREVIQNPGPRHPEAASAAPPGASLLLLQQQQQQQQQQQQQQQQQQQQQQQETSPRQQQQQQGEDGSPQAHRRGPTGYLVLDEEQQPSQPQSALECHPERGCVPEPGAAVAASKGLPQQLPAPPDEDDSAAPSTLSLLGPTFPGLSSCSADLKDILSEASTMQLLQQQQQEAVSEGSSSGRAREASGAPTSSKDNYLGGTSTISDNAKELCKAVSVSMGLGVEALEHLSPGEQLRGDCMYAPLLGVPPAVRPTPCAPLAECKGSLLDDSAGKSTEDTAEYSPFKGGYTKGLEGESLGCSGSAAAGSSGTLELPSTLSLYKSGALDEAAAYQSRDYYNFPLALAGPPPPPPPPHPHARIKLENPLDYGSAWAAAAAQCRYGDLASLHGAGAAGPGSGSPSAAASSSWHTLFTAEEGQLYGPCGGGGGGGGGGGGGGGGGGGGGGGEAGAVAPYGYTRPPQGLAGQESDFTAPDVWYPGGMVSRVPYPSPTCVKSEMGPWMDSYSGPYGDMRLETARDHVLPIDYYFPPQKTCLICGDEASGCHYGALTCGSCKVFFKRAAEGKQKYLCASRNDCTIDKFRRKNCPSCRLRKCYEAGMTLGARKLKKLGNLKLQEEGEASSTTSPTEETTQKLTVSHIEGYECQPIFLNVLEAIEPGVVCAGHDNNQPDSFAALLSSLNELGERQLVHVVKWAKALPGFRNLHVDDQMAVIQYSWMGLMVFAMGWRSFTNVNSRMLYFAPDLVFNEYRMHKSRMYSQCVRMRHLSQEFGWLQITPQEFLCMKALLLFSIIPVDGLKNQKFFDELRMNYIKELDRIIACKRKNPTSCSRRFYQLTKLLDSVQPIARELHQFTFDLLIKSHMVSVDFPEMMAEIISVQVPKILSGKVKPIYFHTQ
The experiment in a line: Binding affinity to AR.

Structures are written as SMILES.

Broadly, the IC50 is the midpoint of a concentration-inhibition curve. As a reminder, the Ki is a dissociation constant, usually derived from enzyme kinetics or from competition with a known ligand. High values mean weaker binding, low ones tighter binding. For `COCc1ccsc1/C=C1\Oc2ccc(O)c(OC)c2-c2ccc3c(c21)C(C)=CC(C)(C)N3`, the IC50 is 0.2 nM in assay [1] and 8.5 nM in assay [2]. In assay [3], this compound came in with an Efficacy of 98%. The inhibition constant Ki in assay [4] stood at 0.2 nM; in assay [5], 190 nM; in assay [6], 150 nM.
Regarding `CO/N=C(\C)c1ccsc1/C=C1\Oc2ccc(O)c(OC)c2-c2ccc3c(c21)C(C)=CC(C)(C)N3`, the IC50 in assay [1] is 0.2 nM; in assay [2], 9.5 nM. Also, in assay [3], the Efficacy was 101%. The Ki in assay [4] was 1.1 nM; in assay [5], 38 nM; in assay [6], 110 nM.
In the case of `COc1c(O)ccc2c1-c1ccc3c(c1/C(=C/c1sccc1CO)O2)C(C)=CC(C)(C)N3`, the IC50 in assay [1] worked out at 0.2 nM; in assay [2], 4.9 nM. Moreover, the Efficacy in assay [3] was 99%. The Ki came to 0.7 nM in assay [4], 1400 nM in assay [5] and 290 nM in assay [6].
